Source: ChEMBL document CHEMBL1250442, “Inhibiting gene expression at transcription start sites in chromosomal DNA with antigene RNAs” (Nat Chem Biol, 2005)
Calls of active or inactive are those of the source. The calls are words filed in the database; no cut-off is given here.

Experiments:
T47D [1] = test: Inhibition of PR-A gene expression in human T47D cells at 25 nM by syber green assay in presence of 10 nM estradiol; assay type: functional, cell-based
T47D [2] = test: Inhibition of PR-B gene expression in human T47D cells at 25 nM by syber green assay in presence of 10 nM estradiol; assay type: functional, cell-based
T47D [3] = test: Inhibition of PR-A mRNA gene expression in human T47D cells at 100 nM by syber green assay; assay type: functional
Summary of the method: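 T47D cells plated at 80,000/well without antibiotics two days before Oligofectamine transfection with agRNA duplex (25 or 100 nM final); medium changed at 24 h, harvest day 5 unless stated otherwise. TRIzol total RNA; PR mRNA by real-time PCR with SYBR Green: 50 °C 2 min, 95 °C 10 min, 40 cycles 95 °C 15 s/60 °C 1 min.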

T47D [4] = test: Inhibition of PR-B mRNA gene expression in human T47D cells at 100 nM by syber green assay; assay type: functional
Summary of the method: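 T47D cells in RPMI-1640 with 10% FBS, NEAA, insulin, 37 °C, 5% CO2. Plated two days before transfection without antibiotics. Oligofectamine-mediated duplex RNA transfection at 100 nM final, medium changed at 24 h, harvest five days post-transfection. Total RNA extracted with TRIzol. hPR mRNA quantified by SYBR Green qPCR: 50 °C 2 min, 95 °C 10 min, then 40 cycles of 95 °C 15 s / 60 °C 1 min.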

T47D [5] = test: Inhibition of androgen receptor expression in human T47D cells after 12 days at 100 nM by syber green assay; assay type: functional, cell-based
Summary of the method: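 AR expression in T47D cells, grown in RPMI-1640 with 10% FBS, NEAA and insulin. Plated antibiotic-free two days before Oligofectamine transfection with 100 nM duplex RNA; medium replaced after 24 h. TRIzol total RNA. SYBR Green real-time PCR: 50 °C 2 min, 95 °C 10 min, 40 cycles of 95 °C 15 s and 60 °C 1 min.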

T47D [6] = test: Effect of DNA methylation at (-178) CpG site near androgen receptor transcription start site (-9) in human T47D cells by sodium bisulfite sequencing analysis; assay type: functional, cell-based
Summary of the method: (§1)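 T47D cells (RPMI-1640, 10% FBS, NEAA, insulin; 37 °C, 5% CO2) transfected with agRNA duplexes via Oligofectamine, medium changed at 24 h. Genomic DNA bisulphite-treated, regions around AR and hPR-B start sites PCR-amplified (HotStarTaq, 100 ng treated DNA), gel-purified, TOPO TA cloned; 5–15 colonies per plate miniprepped and sequenced.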

T47D [7] = test: Effect of DNA methylation at (-172) CpG site near androgen receptor transcription start site (-9) in human T47D cells by sodium bisulfite sequencing analysis; assay type: functional, cell-based; summary of the method: as §1
T47D [8] = test: Effect of DNA methylation at (-167) CpG site near androgen receptor transcription start site (-9) in human T47D cells by sodium bisulfite sequencing analysis; assay type: functional, cell-based; summary of the method: as §1
T47D [9] = test: Effect of DNA methylation at (-132) CpG site near androgen receptor transcription start site (-9) in human T47D cells by sodium bisulfite sequencing analysis; assay type: functional, cell-based; summary of the method: as §1
T47D [10] = test: Effect of DNA methylation at (-126) CpG site near androgen receptor transcription start site (-9) in human T47D cells by sodium bisulfite sequencing analysis; assay type: functional, cell-based; summary of the method: as §1
T47D [11] = test: Effect of DNA methylation at (-124) CpG site near androgen receptor transcription start site (-9) in human T47D cells by sodium bisulfite sequencing analysis; assay type: functional, cell-based; summary of the method: as §1
T47D [12] = test: Effect of DNA methylation at (-122) CpG site near androgen receptor transcription start site (-9) in human T47D cells by sodium bisulfite sequencing analysis; assay type: functional, cell-based; summary of the method: as §1
T47D [13] = test: Effect of DNA methylation at (-57) CpG site near androgen receptor transcription start site (-9) in human T47D cells by sodium bisulfite sequencing analysis; assay type: functional, cell-based; summary of the method: as §1
T47D [14] = test: Effect of DNA methylation at (-52) CpG site near androgen receptor transcription start site (-9) in human T47D cells by sodium bisulfite sequencing analysis; assay type: functional, cell-based; summary of the method: as §1
T47D [15] = test: Effect of DNA methylation at (-43) CpG site near androgen receptor transcription start site (-9) in human T47D cells by sodium bisulfite sequencing analysis; assay type: functional, cell-based; summary of the method: as §1
T47D [16] = test: Effect of DNA methylation at (-36) CpG site near androgen receptor transcription start site (-9) in human T47D cells by sodium bisulfite sequencing analysis; assay type: functional, cell-based; summary of the method: as §1
T47D [17] = test: Effect of DNA methylation at (-31) CpG site near androgen receptor transcription start site (-9) in human T47D cells by sodium bisulfite sequencing analysis; assay type: functional, cell-based; summary of the method: as §1
T47D [18] = test: Effect of DNA methylation at (+1) CpG site near androgen receptor transcription start site (-9) in human T47D cells by sodium bisulfite sequencing analysis; assay type: functional, cell-based
Summary of the method: (§2)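 T47D cells grown in RPMI-1640 with 10% FBS, 0.5% NEAA, insulin and P/S at 37 °C, 5% CO2. They were plated at 80,000 cells/well 2 days before lipid transfection with 25 nM or 100 nM duplex, with medium changed at 24 h. Cells were harvested 5 days post-transfection. 100 ng bisulfite-treated DNA was PCR-amplified, and products were TA-cloned. 5–15 colonies per plate were sequenced.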

T47D [19] = test: Effect of DNA methylation at (+11) CpG site near androgen receptor transcription start site (-9) in human T47D cells by sodium bisulfite sequencing analysis; assay type: functional, cell-based; summary of the method: as §2
T47D [20] = test: Effect of DNA methylation at (+19) CpG site near androgen receptor transcription start site (-9) in human T47D cells by sodium bisulfite sequencing analysis; assay type: functional, cell-based; summary of the method: as §2
T47D [21] = test: Effect of DNA methylation at (+43) CpG site near androgen receptor transcription start site (-9) in human T47D cells by sodium bisulfite sequencing analysis; assay type: functional, cell-based; summary of the method: as §1

For `Cc1cn(CC(=O)N(CCNC(=O)CN(CCNC(=O)CN(CCNC(=O)CN(CCNC(=O)CN(CCNC(=O)CN(CCNC(=O)CN(CCNC(=O)CN(CCNC(=O)CN(CCNC(=O)CN(CCNC(=O)CN(CCNC(=O)CN(CCNC(=O)CN(CCNC(=O)CN(CCNC(=O)CN(CCNC(=O)CN(CCNC(=O)CN(CCNC(=O)CN(CCNC(=O)CN(CCNC(=O)CN(CCNC(=O)CN)C(=O)Cn2ccc(N)nc2=O)C(=O)Cn2ccc(N)nc2=O)C(=O)Cn2cnc3c(N)ncnc32)C(=O)Cn2ccc(N)nc2=O)C(=O)Cn2ccc(N)nc2=O)C(=O)Cn2ccc(=O)[nH]c2=O)C(=O)Cn2ccc(N)nc2=O)C(=O)Cn2ccc(N)nc2=O)C(=O)Cn2ccc(N)nc2=O)C(=O)Cn2cnc3c(N)ncnc32)C(=O)Cn2cnc3c(=O)[nH]c(N)nc32)C(=O)Cn2ccc(N)nc2=O)C(=O)Cn2cnc3c(=O)[nH]c(N)nc32)C(=O)Cn2ccc(N)nc2=O)C(=O)Cn2ccc(N)nc2=O)C(=O)Cn2ccc(N)nc2=O)C(=O)Cn2ccc(N)nc2=O)C(=O)Cn2ccc(N)nc2=O)C(=O)Cn2ccc(=O)[nH]c2=O)CC(=O)NCCN(CC(=O)NCC(=O)O)C(=O)Cn2cc(C)c(=O)[nH]c2=O)c(=O)[nH]c1=O`, the inhibition (T47D [1]) was “Active”, the inhibition (T47D [2]) was “Active” and the inhibition at 0.1 µM (T47D [3]) was 82%. For the same molecule, the inhibition at 0.1 µM (T47D [4]) was 82%, the inhibition (T47D [5]) was “Active” and the Activity (T47D [6]) was “inactive”. The Activity (T47D [7]) was “inactive”, the Activity (T47D [8]) was “inactive” and the Activity (T47D [9]) was “inactive”. For the same molecule, the Activity (T47D [10]) was “inactive”, the Activity (T47D [11]) was “inactive” and the Activity (T47D [12]) was “inactive”. The Activity (T47D [13]) was “inactive”, the Activity (T47D [14]) was “inactive” and the Activity (T47D [15]) was “inactive”. For the same molecule, the Activity (T47D [16]) was “inactive”, the Activity (T47D [17]) was “inactive” and the Activity (T47D [18]) was “inactive”. The Activity (T47D [19]) was “inactive”, the Activity (T47D [20]) was “inactive” and the Activity (T47D [21]) was “inactive”.
